molecular target: not listed separately; experiment: Inhibitory activity against metabotropic glutamate receptor 5 (mGluR5)
In short: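 Functional FLIPR assay in CHO cells transfected with mGlu5 receptor.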

SMILES	Ki
Cc1ccc(C(=O)COC(=O)c2ccc(N3C(=O)CCCC3=O)cc2)cc1C	3.27 µM
Cc1ccc(C(=O)COC(=O)c2ccc(N3C(=O)C4C5C=CC(C5)C4C3=O)cc2)cc1C (stereo not drawn)	1.01 µM
Cc1ccc(C(=O)COC(=O)c2ccc(N3C(=O)C4CC(Br)C(Br)CC4C3=O)cc2)cc1C (stereo not drawn)	0.098 µM
Cc1ccc(C(=O)COC(=O)c2ccc(N3C(=O)CCC3=O)cc2)cc1C	0.506 µM
CC1=CCC2C(=O)N(c3ccc(C(=O)OCC(=O)c4ccc(C)c(C)c4)cc3)C(=O)C2C1 (stereo not drawn)	0.216 µM
Cc1ccc(C(=O)COC(=O)c2ccc(N3C(=O)[C@@H]4CCCC[C@H]4C3=O)cc2)cc1C	0.15 µM
Cc1ccc(C(=O)COC(=O)c2ccc(N3C(=O)CC(C)CC3=O)cc2)cc1C	1.84 µM
CC1=C(C)C(=O)N(c2ccc(C(=O)OCC(=O)c3ccc(C)c(C)c3)cc2)C1=O	6.43 µM
CC1=CC(=O)N(c2ccc(C(=O)OCC(=O)c3ccc(C)c(C)c3)cc2)C1=O	4.79 µM
Cc1ccc(C(=O)COC(=O)c2ccc(N3C(=O)C4CCC(C)CC4C3=O)cc2)cc1C (stereo not drawn)	0.113 µM
Cc1ccc(C(=O)COC(=O)c2ccc(N3C(=O)CC(C)C3=O)cc2)cc1C (stereo not drawn)	0.411 µM
Cc1ccc(C(=O)COC(=O)c2ccc(N3C(=O)[C@H]4CCCC[C@H]4C3=O)cc2)cc1C	0.19 µM

More lines, now with the values ahead:

Ki	SMILES
0.172 µM	Cc1ccc(C(=O)COC(=O)c2ccc(N3C(=O)C4CC=CCC4C3=O)cc2)cc1C (stereo not drawn)
1.68 µM	COc1ccc(C(=O)COC(=O)c2ccc(N3C(=O)C4CC=CCC4C3=O)cc2)cc1[N+](=O)[O-] (stereo not drawn)
0.303 µM	O=C(COC(=O)c1ccc(N2C(=O)C3CC=CCC3C2=O)cc1)c1ccc2ccccc2c1 (stereo not drawn)
1.09 µM	O=C(COC(=O)c1ccc(N2C(=O)C3CC=CCC3C2=O)cc1)c1ccc(N2CCCC2)cc1 (stereo not drawn)
3.36 µM	O=C(COC(=O)c1ccc(N2C(=O)C3CC=CCC3C2=O)cc1)c1ccc(N2CCOCC2)cc1 (stereo not drawn)
0.171 µM	O=C(COC(=O)c1ccc(N2C(=O)C3CC=CCC3C2=O)cc1)c1ccc2c(c1)CCCC2 (stereo not drawn)
1.6 µM	COc1ccc(C(=O)COC(=O)c2ccc(N3C(=O)C4CC=CCC4C3=O)cc2)cc1OC (stereo not drawn)
3.79 µM	Cc1ccc(C(=O)COC(=O)c2ccc(N3C(=O)C4CC=CCC4C3=O)cc2)cc1[N+](=O)[O-] (stereo not drawn)
2.04 µM	O=C(COC(=O)c1ccc(N2C(=O)C3CC=CCC3C2=O)cc1)c1ccc2c(c1)OCCO2 (stereo not drawn)
9.47 µM	Cc1ccc(C(=O)COC(=O)c2ccc(N3C(=O)C4CC=CCC4C3=O)cc2)cc1 (stereo not drawn)
0.401 µM	O=C(COC(=O)c1ccc(N2C(=O)C3CC=CCC3C2=O)cc1)c1ccc2c(c1)CCC2 (stereo not drawn)
18 µM	O=C(COC(=O)c1ccc(N2C(=O)C3CC=CCC3C2=O)cc1)c1ccc(C2CCCCC2)cc1 (stereo not drawn)

test system: not listed separately; experiment: Half life was determined; 1-2h; assay type: ADME

half-life	SMILES
2 h	Cc1ccc(C(=O)COC(=O)c2ccc(N3C(=O)CCC3=O)cc2)cc1C
2 h	Cc1ccc(C(=O)COC(=O)c2ccc(N3C(=O)C4CCC(C)CC4C3=O)cc2)cc1C (stereo not drawn)

molecular target: Metabotropic glutamate receptor 5 (Homo sapiens) (UniProt P41594); experiment: Percent inhibition against metabotropic glutamate receptor 5 (mGluR5) at 10 uM
Sequence (P41594 21-1212 limits assumed): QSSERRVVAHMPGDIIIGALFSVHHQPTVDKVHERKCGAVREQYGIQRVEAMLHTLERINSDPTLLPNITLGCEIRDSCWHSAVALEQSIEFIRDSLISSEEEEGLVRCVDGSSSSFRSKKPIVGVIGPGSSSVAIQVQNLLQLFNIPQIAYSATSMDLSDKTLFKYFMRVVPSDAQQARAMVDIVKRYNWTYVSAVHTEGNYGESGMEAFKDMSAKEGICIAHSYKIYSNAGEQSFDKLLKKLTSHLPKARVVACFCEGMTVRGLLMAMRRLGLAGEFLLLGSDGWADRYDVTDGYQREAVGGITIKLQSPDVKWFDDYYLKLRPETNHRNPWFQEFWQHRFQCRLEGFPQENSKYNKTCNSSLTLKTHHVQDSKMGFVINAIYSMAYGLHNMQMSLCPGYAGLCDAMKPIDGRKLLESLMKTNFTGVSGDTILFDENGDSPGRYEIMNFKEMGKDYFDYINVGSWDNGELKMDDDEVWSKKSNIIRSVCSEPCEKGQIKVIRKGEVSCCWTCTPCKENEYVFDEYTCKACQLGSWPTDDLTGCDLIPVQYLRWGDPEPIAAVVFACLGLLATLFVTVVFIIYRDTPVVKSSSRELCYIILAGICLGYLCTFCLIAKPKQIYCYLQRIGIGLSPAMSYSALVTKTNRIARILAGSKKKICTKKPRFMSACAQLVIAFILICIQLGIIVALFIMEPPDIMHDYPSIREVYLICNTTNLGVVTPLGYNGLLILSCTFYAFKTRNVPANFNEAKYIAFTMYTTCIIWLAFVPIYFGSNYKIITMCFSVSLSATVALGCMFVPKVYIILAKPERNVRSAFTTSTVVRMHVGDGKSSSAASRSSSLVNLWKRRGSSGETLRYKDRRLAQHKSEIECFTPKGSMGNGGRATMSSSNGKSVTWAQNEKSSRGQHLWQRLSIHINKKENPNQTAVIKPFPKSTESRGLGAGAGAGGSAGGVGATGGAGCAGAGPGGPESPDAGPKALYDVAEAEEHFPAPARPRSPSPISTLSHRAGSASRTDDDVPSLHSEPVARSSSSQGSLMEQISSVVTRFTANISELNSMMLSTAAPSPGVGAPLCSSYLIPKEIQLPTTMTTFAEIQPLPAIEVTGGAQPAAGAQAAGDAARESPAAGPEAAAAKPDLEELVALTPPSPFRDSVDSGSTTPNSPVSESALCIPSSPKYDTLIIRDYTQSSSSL

SMILES	inhibition
Cc1cc2c(cc1C)C(=O)N(NC(=O)c1ccc(N3C(=O)C4CC=CCC4C3=O)cc1)C2=O (stereo not drawn)	< 35%
Cc1ccc(CCNC(=O)c2ccc(N3C(=O)C4CC=CCC4C3=O)cc2)cc1C (stereo not drawn)	< 35%
Cc1ccc(NCC(=O)Nc2ccc(N3C(=O)C4CC=CCC4C3=O)cc2)cc1C (stereo not drawn)	< 35%
Cc1ccc(OCCCNC(=O)c2ccc(N3C(=O)C4CC=CCC4C3=O)cc2)cc1C (stereo not drawn)	< 35%
Cc1ccc(NC(=O)NCc2ccc(N3C(=O)C4CC=CCC4C3=O)cc2)cc1C (stereo not drawn)	< 35%
Cc1ccc(C(=O)CNC(=O)c2ccc(N3C(=O)C4CC=CCC4C3=O)cc2)cc1C (stereo not drawn)	< 35%
Cc1ccc(C(=O)COCc2ccc(N3C(=O)C4CC=CCC4C3=O)cc2)cc1C (stereo not drawn)	< 35%
Cc1ccc(CNC(=O)c2ccc(N3C(=O)C4CC=CCC4C3=O)cc2)cc1C (stereo not drawn)	< 35%
Cc1ccc(C(=O)NNC(=O)c2ccc(N3C(=O)C4CC=CCC4C3=O)cc2)cc1C (stereo not drawn)	< 35%
Cc1ccc(C2CN(C(=O)c3ccc(N4C(=O)C5CC=CCC5C4=O)cc3)CCO2)cc1C (stereo not drawn)	< 35%
Cc1ccc(C(=O)COC(=O)c2ccc(N3C(=O)c4ccncc4C3=O)cc2)cc1C	33%
Cc1ccc(NC(=O)c2ccc(N3C(=O)C4CC=CCC4C3=O)cc2)cc1C (stereo not drawn)	< 35%
Cc1ccc(CNC(=O)Nc2ccc(N3C(=O)C4CC=CCC4C3=O)cc2)cc1C (stereo not drawn)	< 35%
Cc1ccc(NC(=O)Nc2ccc(N3C(=O)C4CC=CCC4C3=O)cc2)cc1C (stereo not drawn)	< 35%
Cc1ccc(C(=O)CN(C)C(=O)c2ccc(N3C(=O)C4CC=CCC4C3=O)cc2)cc1C (stereo not drawn)	< 35%
Cc1ccc(C(=O)COC(=O)c2ccc(N3C(=O)C4=C(CCC4)C3=O)cc2)cc1C	10%
Cc1ccc(C(=O)COC(=O)c2ccc(NC(=O)C3CC=CCC3C(=O)O)cc2)cc1C (stereo not drawn)	34%
Cc1ccc(C(=O)COC(=O)c2ccc(N3C(=O)COCC3=O)cc2)cc1C	41%
Cc1ccc(OCCNC(=O)c2ccc(N3C(=O)C4CC=CCC4C3=O)cc2)cc1C (stereo not drawn)	< 35%
Cc1ccc(C(=O)N2CCCN2C(=O)c2ccc(N3C(=O)C4CC=CCC4C3=O)cc2)cc1C (stereo not drawn)	< 35%
Cc1ccc(C(=O)CN2C(=O)c3ccc(N4C(=O)C5CC=CCC5C4=O)cc3C2=O)cc1C (stereo not drawn)	< 35%
Cc1ccc2c(c1)C(=O)N(c1ccc(C(=O)OCC(=O)c3ccc(C)c(C)c3)cc1)C2=O	28%
Cc1ccc(C(=O)COC(=O)c2ccc(N3CCCC3=O)cc2)cc1C	38%

More lines, now with the values ahead:

inhibition	SMILES
32%	CC1(C)CCC(C)(C)c2cc(C(=O)COC(=O)c3ccc(N4C(=O)C5CC=CCC5C4=O)cc3)ccc21 (stereo not drawn)
18%	O=C(COC(=O)c1ccc(N2C(=O)C3CC=CCC3C2=O)cc1)c1ccccc1 (stereo not drawn)
21%	O=C(COC(=O)c1ccc(N2C(=O)C3CC=CCC3C2=O)cc1)c1ccc2c(c1)OCO2 (stereo not drawn)
39%	COc1ccc(C(=O)COC(=O)c2ccc(N3C(=O)C4CC=CCC4C3=O)cc2)cc1 (stereo not drawn)

— ChEMBL document CHEMBL1139596, “Non-competitive inhibitors of metabotropic glutamate receptor 5 (mGluR5)” (Bioorg Med Chem Lett, 2005)
